The list is not random: actives were taken first. Their share in the collection is about 2.3%.
PLCb3 inh – PLC-beta3 (human) inhibition, primary screen; AID 720704; hit rate 0.18% among 370,000; inhibition, % at 12.2 µM; Purified PLC-beta3, fluorogenic substrate, fluorescence; in the data active = inhibition above about 11%
PLC-gamma1 inh – inhibitors of human phospholipase C gamma1; inhibition, % at 12.2 µM; AID 720700; P19174; purified PLC-gamma1, fluorogenic substrate, fluorescence; hit rate 0.84% among 370,000; in the data active = inhibition above about 9.5%
ADAM10 inh – inhibitors of human ADAM10 | recombinant ADAM10, EDANS/DABCYL FRET peptide cleavage, 3 h | AID 720582 | hit rate 0.62% among 370,000 | O14672 | inhibition, % at 7 µM;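 active = inhibition above a per-campaign cutoff equal to the mean of compounds falling between control-based bounds plus 3 SD, cut at about 20% in these data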
Target sequence (O14672 214-748 limits assumed): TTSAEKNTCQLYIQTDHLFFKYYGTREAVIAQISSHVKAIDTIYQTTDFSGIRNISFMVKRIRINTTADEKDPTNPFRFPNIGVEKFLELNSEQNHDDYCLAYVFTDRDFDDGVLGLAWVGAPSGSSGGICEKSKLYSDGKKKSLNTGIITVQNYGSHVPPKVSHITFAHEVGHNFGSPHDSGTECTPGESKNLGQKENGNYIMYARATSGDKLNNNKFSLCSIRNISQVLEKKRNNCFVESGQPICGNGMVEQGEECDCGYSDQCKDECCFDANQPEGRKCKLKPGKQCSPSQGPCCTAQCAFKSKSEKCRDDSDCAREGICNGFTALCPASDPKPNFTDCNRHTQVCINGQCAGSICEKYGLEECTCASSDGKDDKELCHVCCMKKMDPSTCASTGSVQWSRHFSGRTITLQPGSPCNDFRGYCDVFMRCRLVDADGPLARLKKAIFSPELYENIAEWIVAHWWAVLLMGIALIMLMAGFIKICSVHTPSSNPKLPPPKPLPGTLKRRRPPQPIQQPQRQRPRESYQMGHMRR
ADAM17 inh – ADAM17 inhibition, QFRET primary screen. hit rate 0.83% among 370,000. recombinant ADAM17, EDANS/DABCYL FRET peptide cleavage. inhibition, % at 6.95 µM;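 active = inhibition above the mean of compounds lying between control limits plus 3 SD, set per campaign, cut at about 8.5% in these data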
Tn6 DDE FP – disrupts Tn6 cyclic peptide binding to fibrin D-Dimer-E complex; P02675; AID 720509; inhibition, % at 8.3 µM; hit rate 0.21% among 370,000; Fibrin DD(E) TRITC-Tn6 fluorescence polarization displacement;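 active = inhibition above a per-campaign cutoff: mean of compounds within control limits plus 3 SD, cut at about 15% in these data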
Tn7 DDE FP – disrupts Tn7 cyclic peptide binding to fibrin D-Dimer-E complex; inhibition, % at 8.3 µM; P02675; AID 720508; hit rate 0.13% among 370,000; FP displacement of FITC-Tn7 peptide from fibrin DD(E); 0% = median of compound wells per plate;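 active = inhibition above the mean of compounds falling within the control limits plus 3 SD of them, cut at about 14% in these data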
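Measure: % inhibition scaled between sample-field median and high-control FP; Test system: human fibrin DD(E); Quantity: 2 µM final DD(E) protein; Doses: one dose, 8.3 µM nominal; Schedule: compound with protein 10 min, then 3 h after probe, room temperature; Detection: fluorescence polarization; Medium: Tris buffer with calcium and detergent, pH 7.8.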
ADAM10 ctr – counter-screen for ADAM17 exosite inhibitors: inhibitors of human ADAM10; shares compounds with ADAM17 inh; recombinant ADAM10, EDANS/DABCYL FRET peptide cleavage, 3 h; inhibition, % at 6.95 µM; hit rate 47% among 2,900;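 active = mean inhibition over the triplicate runs exceeds the activity threshold set in the earlier primary screen, cut at about 20% in these data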
ADAM17 confirm – confirmation of inhibitors of human ADAM17 | shares compounds with ADAM17 inh | recombinant ADAM17, EDANS/DABCYL QFRET peptide cleavage | inhibition, % at 6.95 µM | hit rate 65% among 2,900 | AID 743257;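 active = mean inhibition across replicates above the hit cutoff set in the primary screen, cut at about 8.5% in these data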
A number is an active result; 0 = inactive; - = not tested or not shown.

SMILES	PLCb3 inh	PLC-gamma1 inh	ADAM10 inh	ADAM17 inh	Tn6 DDE FP	Tn7 DDE FP	ADAM10 ctr	ADAM17 confirm
Cc1cc(C)nc(NC(=O)C(c2ccccc2)c2ccccc2)n1	0	0	0	8.7	0	0	0	0
Cc1ccc(C(=O)CC2C(=O)N(c3ccccc3)C(=S)N2c2ccccc2)cc1 (centres undefined)	0	0	0	9.3	0	0	44	19
Fc1ccc(OCc2nnc(-c3ccccc3Br)o2)c(Cl)c1	0	0	0	0	0	0	-	-
COc1ccc(CCNS(=O)(=O)c2ccc(N3CCCC3=O)cc2)cc1	0	0	0	12	0	0	0	0
O=C1[C@H](Cc2ccccc2)NCC=CC[C@@H](c2ccc(Cl)cc2)N1Cc1ccccc1	0	0	0	0	0	0	-	-
O=C(CSc1nnc(-c2cccs2)n1Cc1ccco1)Nc1ccc(OCc2ccccc2)cc1	0	0	0	9.4	0	0	23.2	12.0
COc1ccc(Cn2nnnc2C(c2cccs2)N2CCOCC2)cc1 (centres undefined)	0	0	0	8.7	0	0	0	11
Cc1c(C(=O)OCc2nc3scc(-c4ccccc4)c3c(=O)[nH]2)cccc1[N+](=O)[O-]	0	0	0	0	0	0	-	-
Cc1ccc2nc3n(c(=O)c2c1)-c1ccc(Cl)cc1C(=O)NC3Cc1ccccc1 (centres undefined)	0	0	0	11	0	0	0	0
OC(c1ccccc1)(c1ccccc1)C1CCN(CCCNc2ccc(Cl)cc2Cl)CC1	0	0	0	0	0	0	-	-
COc1cccc(N2CCN(CC(=O)NCc3ccc(Cl)cc3)CC2)c1	0	0	0	0	0	0	-	-
O=C(Nc1cccc(C(F)(F)F)c1)C(SCCO)c1ccccc1 (centres undefined)	0	0	0	0	0	0	-	-
CCOC(=O)C1=CCN(S(=O)(=O)c2ccc(C)cc2)C1c1ccc(C)cc1 (centres undefined)	0	0	0	0	0	0	-	-
Cc1ccc(-n2c(SCC(=O)Nc3ccc(OCc4ccccc4)cc3)nnc2-c2cnccn2)cc1	0	0	0	0	0	0	-	-
COc1ccc(S(=O)(=O)Nc2ccc3ccccc3c2)cc1C	0	0	0	10	0	0	29	18
Cc1ccccc1Nc1nc(N)nc(CSc2ccc(F)cc2)n1	0	0	0	0	0	0	-	-
CCn1cc(C(=O)N[C@H](C(=O)O)C(C)C)c(=O)c2cc3c(cc21)OCO3	0	0	0	0	0	0	-	-
COCCCNC(=O)c1ccc2c(c1)NC(=O)C(C)(C)O2	0	0	0	0	0	0	-	-
CCCCCCCCN1C(=O)[C@@H](CC(=O)NCc2ccccc2)C[C@@]2(C(=O)OC)C1=C[C@H](C1CCCC1)O[C@@H]2C	0	0	0	0	0	0	-	-
C[C@H]1c2cccc(O)c2C(O)=C2C(=O)C3(O)C(O)=C(C(N)=O)C(=O)[C@@H](N(C)C)[C@@H]3[C@@H](O)[C@@H]21 (some centres undefined)	0	0	0	0	0	0	-	-
Cc1ccc(NC(=O)c2ccc(CS(=O)(=O)Cc3ccccc3C)o2)c(C)c1	0	0	0	0	0	0	-	-
CCOC(=O)c1ccc(NC(=S)NCc2ccc(F)cc2)cc1	0	0	0	12.1	0	0	0	10.2
COc1ccccc1C(=O)NC1CCCCN(Cc2cccc(Cl)c2)C1=O (centres undefined)	0	0	0	0	0	0	-	-
CC(C)CC1NC(=O)c2cc(Cl)ccc2-n2c1nc1cc(F)ccc1c2=O (centres undefined)	0	0	0	8.7	0	0	0	0
O=C(NCc1ccc(C(=O)NC2CCCC2)cc1)c1cccc(Br)c1	0	0	0	0	0	0	-	-
SMILES	PLCb3 inh	PLC-gamma1 inh	ADAM10 inh	ADAM17 inh	Tn6 DDE FP	Tn7 DDE FP	ADAM10 ctr	ADAM17 confirm
CC1(C)CC(=O)C2=C(C1)Nc1ccccc1NC2c1ccccc1F (centres undefined)	0	0	0	0	0	0	-	-
CCn1c(C(=O)NCCCc2ccccc2)cc2sccc21	0	0	0	0	0	0	-	-
CCOC(=O)c1cc(OC(=O)c2ccccc2OC)n(-c2ccccc2)n1	0	0	0	11	0	0	0	12
COc1cc(F)ccc1-c1csc(C(C)(O)c2ccccc2)n1 (centres undefined)	0	0	0	10	0	0	24	11
Cn1c(=O)c2c(ncn2CC(=O)Nc2nc(-c3ccc(F)c(F)c3)cs2)n(C)c1=O	0	0	0	8.8	0	0	0	0
O=C(CCC(=O)OCC(=O)c1ccccc1)Nc1cccc2cccnc12	0	0	0	8.7	0	0	0	0
CCCCOC(=O)c1ccc(NC(=O)COC(=O)CN2C(=O)NC3(CCCC3)C2=O)cc1	0	0	0	9.2	0	0	21	13
COc1cc(NCc2ccccc2)c2ncn(Cc3ccccc3)c2c1	0	0	0	12	0	0	0	0
Cc1cc(Oc2ccccc2)nc(SCC(=O)Nc2ccc(Cl)c(Cl)c2)n1	0	0	0	14	0	0	0	12
Cc1cc(C)cc(C(=O)OCCN2CCN(C3CN(Cc4cn(Cc5ccc([N+](=O)[O-])cc5)nn4)S(=O)(=O)C3)CC2)c1 (centres undefined)	0	0	0	0	0	0	-	-
O=c1c2cc3cccnc3nc2ncn1CCc1c[nH]c2ccccc12	0	0	0	0	0	0	-	-
O=C(Nc1ccc(Nc2ccccc2)cc1)c1ccc(Cl)cc1Cl	0	0	0	12	0	0	36	25
COC(=O)[C@]12C[C@H](CC(=O)N3CCOCC3)C(=O)N(Cc3ccco3)C1=C[C@H](COCc1ccccc1)O[C@@H]2C	0	0	0	0	0	0	-	-
CCOC(=O)c1c(-c2ccccc2)csc1NC(=O)CSc1nncs1	0	0	0	9.0	0	0	0	12.7
COc1cccc(C(=O)N2CCC[C@@H]2C(=O)N2CCC[C@H]2C(=O)NCc2ccccc2)c1	0	0	0	0	0	0	-	-
CC(C)(C)c1cc(C(=O)NNc2cc(C(F)(F)F)ccc2Cl)n(Cc2ccccc2)n1	0	0	0	10	0	0	27	10
COc1ccc(COC(=O)C2CCN(S(=O)(=O)c3ccc(OC)c(OC)c3)CC2)cc1	0	0	0	9.7	0	0	30	17
CCCc1ccc(Oc2c(-c3ccc(O)c(C)c3O)n[nH]c2C)cc1	0	0	0	9.0	0	0	0	0
COc1ccccc1CN1CC(C(=O)N(C)CCOc2ccccc2)CCC1=O (centres undefined)	0	0	0	0	0	0	-	-

Screening results as filed in PubChem.
